Reference: article PMC4134498 (British Journal of Cancer, 2014)
Entries after “also recorded” stand apart in the source; their conditions may differ.

Tests used:
[1] = Plasma pharmacokinetics of olaparib alone and with PLD; assay type: in vivo, patients; conditions: for AUC(0-t): olaparib AUC0–10 h, Day 1 alone; for AUC(0-t) / Cmax: mean±s.d.; for Cmax: olaparib Cmax, Day 2+PLD
advanced solid tumours = test: Preliminary efficacy: best objective response, RECIST v1.0; assay type: in vivo, patients
Summary of the method: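 Patients with advanced solid tumours took oral PARP inhibitor capsules bid, 50–400 mg, on days 1–7 (intermittent) or days 1–28 (continuous) of 28-day cycles, plus liposomal anthracycline 40 mg m−2 on day 1, for up to 6 combination cycles. Site investigators scored objective response by RECIST v1.0. Analyses ran by tumour type and gBRCA status, and for ovarian cancer by platinum sensitivity (progression-free interval ⩾6 months), retrospectively.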

[2] = ovarian cancer patients, all cohorts + PLD 40 mg m^−2, Total (n=26)
[3] = ovarian cancer patients, olaparib 50 mg bid 7 day + PLD 40 mg m^−2 (n=3)
[4] = ovarian cancer patients, olaparib 100 mg bid 7 day + PLD 40 mg m^−2 (n=2)
[5] = ovarian cancer patients, olaparib 100 mg bid 28 day + PLD 40 mg m^−2 (n=2)
[6] = ovarian cancer patients, olaparib 200 mg bid 7 day + PLD 40 mg m^−2 (n=2)
[7] = ovarian cancer patients, olaparib 200 mg bid 28 day + PLD 40 mg m^−2 (n=3)
[8] = ovarian cancer patients, olaparib 400 mg bid 7 day + PLD 40 mg m^−2 (n=8)
[9] = ovarian cancer patients, olaparib 400 mg bid 28 day + PLD 40 mg m^−2 (n=8)
[10] = overall population, all cohorts + PLD 40 mg m^−2, Total (n=42)
[11] = overall population, olaparib 50 mg bid 7 day + PLD 40 mg m^−2 (n=3)
[12] = overall population, olaparib 100 mg bid 7 day + PLD 40 mg m^−2 (n=3)
[13] = overall population, olaparib 100 mg bid 28 day + PLD 40 mg m^−2 (n=4)
[14] = overall population, olaparib 200 mg bid 7 day + PLD 40 mg m^−2 (n=3)
[15] = overall population, olaparib 200 mg bid 28 day + PLD 40 mg m^−2 (n=7)
[16] = overall population, olaparib 400 mg bid 7 day + PLD 40 mg m^−2 (n=12)
[17] = overall population, olaparib 400 mg bid 28 day + PLD 40 mg m^−2 (n=12)

O=C(c1cc(Cc2n[nH]c(=O)c3ccccc23)ccc1F)N1CCN(C(=O)C2CC2)CC1 [olaparib]
Tmax ([1]; human, plasma, oral): 2.1 h
AUC(0-t) ([1]; human, plasma, oral, 50 mg, olaparib 50 mg, n=3): 8700 ± 5800 ng·h/mL
AUC(0-t) ([1]; human, plasma, oral, 400 mg, olaparib 400 mg bid, n=11): 25900 ± 9000 ng·h/mL
Cmax ([1]; human, plasma, oral, olaparib 50 mg bid): 1400 ± 700 ng/mL
Cmax ([1]; human, plasma, oral, olaparib 100 mg bid): 2200 ± 1000 ng/mL
PK interference between olaparib and PLD ([1]; in vivo): No major pharmacokinetic interference; also recorded: minor
patients with antitumour activity (advanced solid tumours; continuous olaparib schedule + PLD): 7 out of 23
patients with antitumour activity (advanced solid tumours; intermittent olaparib schedule + PLD): 7 out of 21
ORR, platinum-resistant ovarian patients with a gBRCA mutation (advanced solid tumours; olaparib + PLD): 50%
ORR, platinum-sensitive ovarian patients with a gBRCA mutation (advanced solid tumours; olaparib + PLD): 67%
ORR, platinum-sensitive ovarian patients with wild type or unknown gBRCA mutation status (advanced solid tumours; olaparib + PLD): 100%
objective responses, evaluable patients with breast cancer (advanced solid tumours; olaparib + PLD): 8%
response rate, platinum-resistant ovarian patients (advanced solid tumours; olaparib + PLD): 25%
response rate, platinum-sensitive ovarian patients (advanced solid tumours; olaparib + PLD): 71%
ORR, ovarian cancer subgroup (advanced solid tumours; olaparib + PLD, 13 out of 26): 50%
ORR, overall population (advanced solid tumours; olaparib + PLD, 14 out of 42): 33%
Ovarian cancer patients with a complete or partial objective response (advanced solid tumours; olaparib + PLD, Platinum resistant, gBRCA Unknown): 0/6
Ovarian cancer patients with a complete or partial objective response (advanced solid tumours; olaparib + PLD, Platinum resistant, gBRCAm): 3/6
Ovarian cancer patients with a complete or partial objective response (advanced solid tumours; olaparib + PLD, Platinum sensitive, gBRCA Unknown): 1/1
Ovarian cancer patients with a complete or partial objective response (advanced solid tumours; olaparib + PLD, Platinum sensitive, gBRCAm): 8/12
Ovarian cancer patients with a complete or partial objective response (advanced solid tumours; olaparib + PLD, Platinum sensitive, gBRCAwt): 1/1
response, gBRCA-mutated patients in the ovarian subgroup (advanced solid tumours; olaparib + PLD, eleven patients): 61%
partial response (PR), evaluable patients (advanced solid tumours; olaparib + PLD, overall, 11 patients): 26%
complete response (CR), evaluable patients (advanced solid tumours; olaparib + PLD, overall, three patients): 7%
Best objective response: Complete response, patients (advanced solid tumours; [2]): 3 (12) n (%)
Best objective response: Partial response, patients (advanced solid tumours; [2]): 10 (38) n (%)
Best objective response: Progressive disease, patients (advanced solid tumours; [2]): 5 (19) n (%)
Best objective response: Stable disease, patients (advanced solid tumours; [2]): 8 (31) n (%)
Best objective response: Complete response, patients (advanced solid tumours; [3]): 1 n
Best objective response: Partial response, patients (advanced solid tumours; [3]): 1 n
Best objective response: Progressive disease, patients (advanced solid tumours; [3]): 0 n
Best objective response: Stable disease, patients (advanced solid tumours; [3]): 1 n
Best objective response: Complete response, patients (advanced solid tumours; [4]): 0 n
Best objective response: Partial response, patients (advanced solid tumours; [4]): 1 n
Best objective response: Progressive disease, patients (advanced solid tumours; [4]): 1 n
Best objective response: Stable disease, patients (advanced solid tumours; [4]): 0 n
Best objective response: Complete response, patients (advanced solid tumours; [5]): 0 n
Best objective response: Partial response, patients (advanced solid tumours; [5]): 0 n
Best objective response: Progressive disease, patients (advanced solid tumours; [5]): 1 n
Best objective response: Stable disease, patients (advanced solid tumours; [5]): 0 n
Best objective response: Complete response, patients (advanced solid tumours; [6]): 0 n
Best objective response: Partial response, patients (advanced solid tumours; [6]): 1 n
Best objective response: Progressive disease, patients (advanced solid tumours; [6]): 0 n
Best objective response: Stable disease, patients (advanced solid tumours; [6]): 1 n
Best objective response: Complete response, patients (advanced solid tumours; [7]): 0 n
Best objective response: Partial response, patients (advanced solid tumours; [7]): 1 n
Best objective response: Progressive disease, patients (advanced solid tumours; [7]): 0 n
Best objective response: Stable disease, patients (advanced solid tumours; [7]): 1 n
Best objective response: Complete response, patients (advanced solid tumours; [8]): 1 n
Best objective response: Partial response, patients (advanced solid tumours; [8]): 2 n
Best objective response: Progressive disease, patients (advanced solid tumours; [8]): 1 n
Best objective response: Stable disease, patients (advanced solid tumours; [8]): 4 n
Best objective response: Complete response, patients (advanced solid tumours; [9]): 1 n
Best objective response: Partial response, patients (advanced solid tumours; [9]): 4 n
Best objective response: Progressive disease, patients (advanced solid tumours; [9]): 2 n
Best objective response: Stable disease, patients (advanced solid tumours; [9]): 1 n
Best objective response: Complete response, patients (advanced solid tumours; [10]): 3 (7) n (%)
Best objective response: Not evaluable/unknown, patients (advanced solid tumours; [10]): 2 (5) n (%)
Best objective response: Partial response, patients (advanced solid tumours; [10]): 11 (26) n (%)
Best objective response: Progressive disease, patients (advanced solid tumours; [10]): 13 (31) n (%)
Best objective response: Stable disease, patients (advanced solid tumours; [10]): 13 (31) n (%)
Best objective response: Complete response, patients (advanced solid tumours; [11]): 1 n
Best objective response: Not evaluable/unknown, patients (advanced solid tumours; [11]): 0 n
Best objective response: Partial response, patients (advanced solid tumours; [11]): 1 n
Best objective response: Progressive disease, patients (advanced solid tumours; [11]): 0 n
Best objective response: Stable disease, patients (advanced solid tumours; [11]): 1 n
Best objective response: Complete response, patients (advanced solid tumours; [12]): 0 n
Best objective response: Not evaluable/unknown, patients (advanced solid tumours; [12]): 0 n
Best objective response: Partial response, patients (advanced solid tumours; [12]): 1 n
Best objective response: Progressive disease, patients (advanced solid tumours; [12]): 1 n
Best objective response: Stable disease, patients (advanced solid tumours; [12]): 1 n
Best objective response: Complete response, patients (advanced solid tumours; [13]): 0 n
Best objective response: Not evaluable/unknown, patients (advanced solid tumours; [13]): 0 n
Best objective response: Partial response, patients (advanced solid tumours; [13]): 0 n
Best objective response: Progressive disease, patients (advanced solid tumours; [13]): 2 n
Best objective response: Stable disease, patients (advanced solid tumours; [13]): 1 n
Best objective response: Complete response, patients (advanced solid tumours; [14]): 0 n
Best objective response: Not evaluable/unknown, patients (advanced solid tumours; [14]): 0 n
Best objective response: Partial response, patients (advanced solid tumours; [14]): 1 n
Best objective response: Progressive disease, patients (advanced solid tumours; [14]): 1 n
Best objective response: Stable disease, patients (advanced solid tumours; [14]): 1 n
Best objective response: Complete response, patients (advanced solid tumours; [15]): 0 n
Best objective response: Not evaluable/unknown, patients (advanced solid tumours; [15]): 1 n
Best objective response: Partial response, patients (advanced solid tumours; [15]): 1 n
Best objective response: Progressive disease, patients (advanced solid tumours; [15]): 2 n
Best objective response: Stable disease, patients (advanced solid tumours; [15]): 2 n
Best objective response: Complete response, patients (advanced solid tumours; [16]): 1 n
Best objective response: Not evaluable/unknown, patients (advanced solid tumours; [16]): 1 n
Best objective response: Partial response, patients (advanced solid tumours; [16]): 2 n
Best objective response: Progressive disease, patients (advanced solid tumours; [16]): 3 n
Best objective response: Stable disease, patients (advanced solid tumours; [16]): 5 n
Best objective response: Complete response, patients (advanced solid tumours; [17]): 1 n
Best objective response: Not evaluable/unknown, patients (advanced solid tumours; [17]): 0 n
Best objective response: Partial response, patients (advanced solid tumours; [17]): 5 n
Best objective response: Progressive disease, patients (advanced solid tumours; [17]): 4 n
Best objective response: Stable disease, patients (advanced solid tumours; [17]): 2 n
